Read-outs that look alike come from different tables or passages of the source. Marks after values point to notes of the source that are not given here.

Assay [1] concerns FXa. The note with it: cited from earlier work.
Assay [2] has as its target T1, antithrombin (AT) (Homo sapiens, UniProt P01008). The note with it: cited from earlier work.
The target in assay [3] is T1, antithrombin (AT). The settings on record: read-out: Binding affinity (Kd) to AT; affinity coelectrophoresis; cited from earlier work.
Assay [4] relates to FXa. Kind of assay: in vitro inhibition of the activity of FXa. It counts as biochemical. The note with it: for IC50: read-out: Anti-FXa activity (IC50).
In assay [5] the target is T1, antithrombin (AT). The experiment in a line: AT-binding affinity analysis using isothermal titration calorimetry. The note with it: for Binding affinity (Kd) to AT / Kd: ITC; for Kd: read-out: Binding affinity (Kd) to AT. A general note: Isothermal titration calorimetry measures the heat released or taken up as one component is titrated into another.
Assay [6] concerns FXa. The experiment in a line: anti-FXa effect in a rat model. It counts as in vivo. Put shortly:
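Anti-Xa activity measured at several time points after dosing, with a saline-treated group as control. Values are mean ± S.D. (n = 4). Each treated group was compared with control by two-tailed Student's t-test, with p < 0.05 flagged.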

T1 sequence (P01008 33-464): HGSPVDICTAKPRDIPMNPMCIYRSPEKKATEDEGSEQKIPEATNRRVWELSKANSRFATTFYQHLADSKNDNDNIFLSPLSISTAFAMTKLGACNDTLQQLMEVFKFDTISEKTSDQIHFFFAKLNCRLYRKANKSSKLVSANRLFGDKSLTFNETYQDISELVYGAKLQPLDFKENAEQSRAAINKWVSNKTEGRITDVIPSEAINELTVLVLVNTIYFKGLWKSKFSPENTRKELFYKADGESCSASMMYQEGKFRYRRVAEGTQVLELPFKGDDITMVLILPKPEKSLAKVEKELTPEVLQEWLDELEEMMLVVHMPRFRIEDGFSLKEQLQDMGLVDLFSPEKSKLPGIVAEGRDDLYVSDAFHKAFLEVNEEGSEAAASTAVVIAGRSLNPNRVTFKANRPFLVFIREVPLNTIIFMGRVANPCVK

Take `O=C(O)C1OC(OC2C(COS(=O)(=O)O)OC(OC3C(C(=O)O)OC(OC4C(COS(=O)(=O)O)OC(OC5C(C(=O)O)OC(Oc6ccc([N+](=O)[O-])cc6)C(O)C5O)C(NS(=O)(=O)O)C4O)C(OS(=O)(=O)O)C3O)C(NS(=O)(=O)O)C2OS(=O)(=O)O)C(O)C(O)C1OC1OC(COS(=O)(=O)O)C(O)C(O)C1NS(=O)(=O)O` (stereo not drawn) [GlcA2S-containing 6-mer, GlcNS6S-GlcA-GlcNS3S6S-GlcA2S-GlcNS6S-GlcA-pNP]: the “anti-FXa activity (in words)” value in assay [1] is recorded as “did not display anti-FXa activity”. In addition, in assay [2], the “Binding affinity (Kd) to AT” value is reported as “No binding ^d”.
For “GlcNS6S-GlcA-GlcNS3S6S-IdoA2S-GlcNS6S-GlcA-pNP [Comp 8*]”, the Kd (as a rule, the constant that tells how readily two partners part at equilibrium) in assay [3] was 7 ± 2 nM. In assay [4], the “anti-FXa activity (in words)” value is “displayed anti-FXa activity” and the IC50 (usually the concentration that gives 50% inhibition) came out at 9.1 nM.
“GlcNS-GlcA-GlcNS-IdoA2S-GlcNS3S-IdoA2S-GlcNS-GlcA-pNP [Comp 4]”: the “Binding affinity (Kd) to AT” value in assay [5] is recorded as “No binding ^c”. The “Anti-FXa activity (IC50)” value in assay [4] is “No inhibition”.
For the compound “GlcNAc6S-GlcA-GlcNS3S6S-IdoA2S-GlcNS6S-IdoA2S-GlcNS6S-GlcA-pNP [Comp 11*]”, the Kd in assay [3] is 8 ± 3 nM. The half-maximal inhibitory concentration (IC50) in assay [4] was 9.4 nM.
In the case of `O=C(O)C1OC(OC2C(COS(=O)(=O)O)OC(OC3C(C(=O)O)OC(OC4C(COS(=O)(=O)O)OC(OC5C(C(=O)O)OC(Oc6ccc([N+](=O)[O-])cc6)C(O)C5O)C(NS(=O)(=O)O)C4OS(=O)(=O)O)C(OS(=O)(=O)O)C3O)C(NS(=O)(=O)O)C2O)C(O)C(O)C1OC1OC(COS(=O)(=O)O)C(O)C(O)C1NS(=O)(=O)O` (stereo not drawn) [Comp 2, GlcNS6S-GlcA-GlcNS6S-IdoA2S-GlcNS3S6S-GlcA-pNP], the “Binding affinity (Kd) to AT” value in assay [5] was “No binding”. The “Anti-FXa activity (IC50)” value in assay [4] is given as “No inhibition”.
As to “GlcNS6S-GlcA-GlcNS6S-IdoA2S-GlcNS3S6S-IdoA2S-GlcNS6S-GlcA-pNP [Comp 5]”, in assay [5], the “AT binding (in words)” value is “binds to AT tightly” and the Kd was 5.1 ± 1.4 nM. In assay [4], the “anti-FXa activity (in words)” value is listed as “strong anti-FXa activity” and the IC50 was found to be 7.7 nM. Further, in assay [6] (within 30 min after the drug was administered), the “anti-FXa potency in vivo” value was “comparable anti-FXa potency to that of fondaparinux and compound 11*”.
For the compound `CO[C@H]1O[C@H](COS(=O)(=O)O)[C@@H](O[C@@H]2O[C@@H](C(=O)O)[C@@H](O[C@H]3O[C@H](COS(=O)(=O)O)[C@@H](O[C@@H]4O[C@H](C(=O)O)[C@@H](O[C@H]5O[C@H](COS(=O)(=O)O)[C@@H](O)[C@H](O)[C@H]5NS(=O)(=O)O)[C@H](O)[C@H]4O)[C@H](OS(=O)(=O)O)[C@H]3NS(=O)(=O)O)[C@H](O)[C@H]2OS(=O)(=O)O)[C@H](O)[C@H]1NS(=O)(=O)O` [Fondaparinux, GlcNS6S-GlcA-GlcNS3S6S-IdoA2S-GlcNS6S-OMe, reference compound], the IC50 in assay [4] worked out at 12.2 nM. Also, the “persistence of anti-FXa effect in vivo” value in assay [6] (time after administration) is on record as “persisted after 8 hours”.
With `O=C(O)[C@H]1O[C@@H](Oc2ccc([N+](=O)[O-])cc2)[C@H](O)[C@@H](O)[C@@H]1O[C@H]1O[C@H](COS(=O)(=O)O)[C@@H](O[C@@H]2O[C@@H](C(=O)O)[C@@H](O[C@H]3O[C@H](COS(=O)(=O)O)[C@@H](O[C@@H]4O[C@@H](C(=O)O)[C@@H](O[C@H]5O[C@H](COS(=O)(=O)O)[C@@H](O[C@@H]6O[C@H](C(=O)O)[C@@H](O[C@H]7O[C@H](COS(=O)(=O)O)[C@@H](O)[C@H](O)[C@H]7NS(=O)(=O)O)[C@H](O)[C@H]6O)[C@H](OS(=O)(=O)O)[C@H]5NS(=O)(=O)O)[C@H](O)[C@H]4OS(=O)(=O)O)[C@H](OS(=O)(=O)O)[C@H]3NS(=O)(=O)O)[C@H](O)[C@H]2OS(=O)(=O)O)[C@H](O)[C@H]1NS(=O)(=O)O` [Comp 6, GlcNS6S-GlcA-GlcNS3S6S-IdoA2S-GlcNS3S6S-IdoA2S-GlcNS6S-GlcA-pNP], in assay [5], the “AT binding (in words)” value is “high AT-binding affinity” and the Kd was determined as 5.6 ± 2.6 nM. For the same compound, in assay [4], the “anti-FXa activity (in words)” value is “displaying anti-FXa activity” and the IC50 turned out to be 10.9 nM.
For `O=C(O)[C@H]1O[C@@H](O[C@H]2[C@H](OS(=O)(=O)O)[C@@H](NS(=O)(=O)O)[C@@H](O[C@H]3[C@H](O)[C@@H](OS(=O)(=O)O)[C@H](O[C@H]4[C@H](OS(=O)(=O)O)[C@@H](NS(=O)(=O)O)[C@@H](O[C@H]5[C@H](O)[C@@H](O)[C@H](Oc6ccc([N+](=O)[O-])cc6)O[C@@H]5C(=O)O)O[C@@H]4COS(=O)(=O)O)O[C@H]3C(=O)O)O[C@@H]2COS(=O)(=O)O)[C@H](O)[C@@H](O)[C@@H]1O[C@H]1O[C@H](COS(=O)(=O)O)[C@@H](O)[C@H](O)[C@H]1NS(=O)(=O)O` [Comp 3, GlcNS6S-GlcA-GlcNS3S6S-IdoA2S-GlcNS3S6S-GlcA-pNP], in assay [4], the “anti-FXa activity (in words)” value is “strong anti-FXa activity” and the IC50 is 11 nM.
Take `O=C(O)C1OC(OC2C(COS(=O)(=O)O)OC(OC3C(C(=O)O)OC(OC4C(COS(=O)(=O)O)OC(OC5C(C(=O)O)OC(Oc6ccc([N+](=O)[O-])cc6)C(O)C5O)C(NS(=O)(=O)O)C4O)C(O)C3O)C(NS(=O)(=O)O)C2OS(=O)(=O)O)C(O)C(O)C1OC1OC(COS(=O)(=O)O)C(O)C(O)C1NS(=O)(=O)O` (stereo not drawn) [IdoA-containing 6-mer, GlcNS6S-GlcA-GlcNS3S6S-IdoA-GlcNS6S-GlcA-pNP]: the “anti-FXa activity (in words)” value in assay [1] is reported as “exhibited anti-FXa activity”. Further, the IC50 in assay [1] (read-out: Anti-FXa activity (IC50)) is 29.2 nM. Besides, the Kd in assay [2] (read-out: Binding affinity (Kd) to AT) was 32.6 ± 5.3 nM.
